Ten compounds from ChEMBL document CHEMBL3352173, “Optimization of pyrrolamide topoisomerase II inhibitors toward identification of an antibacterial clinical candidate (AZD5099)” (J Med Chem, 2014) can be followed below.

≈ marks a conversion by molar mass, not a printed value. Where only a bound is given, the exact number is not on record here.

For one series, the system named is Haemophilus influenzae. Description: Antimicrobial activity against Haemophilus influenzae by broth microdilution/CLSI method. The series is classed as functional. The settings on record: Haemophilus influenzae; read-out: MIC. On the technique in general: In broth dilution the organism is exposed to a series of concentrations in liquid medium.
The target of a further series is DNA gyrase subunit B (Staphylococcus aureus, UniProt P0A0K8). Description: Inhibition of ATPase activity of Staphylococcus aureus GyrB. The gist of the method:
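IC50 was determined against S. aureus GyrB in the routine screening assay. The enzyme concentration limits resolution below 10 nM.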

In another series the test system is Streptococcus pneumoniae. Description: Antibacterial activity against Streptococcus pneumoniae by broth microdilution/CLSI method. The series is classed as functional.
The next series has as its system Streptococcus pyogenes. Description: Antimicrobial activity against Streptococcus pyogenes by broth microdilution/CLSI method. The series is classed as functional.
For series [1], the system named is Staphylococcus aureus. Description: Antimicrobial activity against methicillin-sensitive Staphylococcus aureus by broth microdilution/CLSI method. It is filed as functional.
In series [2] the test system is Staphylococcus aureus. Description: Antimicrobial activity against methicillin, quinolone-resistant Staphylococcus aureus by broth microdilution/CLSI method. The series is classed as functional. The settings on record: Staphylococcus aureus; read-out: MIC.
In the next series the test system is Moraxella catarrhalis. Description: Antimicrobial activity against Moraxella catarrhalis by broth microdilution/CLSI method. The series is classed as functional.
The subject of series [3] is Escherichia coli. Nature of the series: Antimicrobial activity against wild-type Escherichia coli Eco523 by broth microdilution/CLSI method. It is filed as functional. The settings on record: Escherichia coli, Eco523; read-out: MIC.
Series [4] concerns Escherichia coli. Nature of the series: Antimicrobial activity against Escherichia coli tolC- by broth microdilution/CLSI method. It is filed as functional. The settings on record: Escherichia coli; read-out: MIC.
A short description of series [5]: Octanol-phosphate buffer distribution coefficient, log D of the compound at pH 7.4 by shake flask method. It is filed as physicochemical.
Series [6] can be described thus: Solubility of the compound. The series is classed as physicochemical.
Series [7] in a line: Percentage unbound in human plasma. It is filed as ADME, cell-free.
[8] abbreviates: Streptococcus pneumoniae, read-out: MIC.
Setting [9] is: Staphylococcus aureus, read-out: MIC.
The mark [10] stands for this setting: Moraxella catarrhalis, read-out: MIC.

Broadly, the IC50 is the concentration at which inhibition is half-maximal. Lower therefore signals higher potency. The term logD denotes the decadic logarithm of the distribution of all forms, ionised or not, between an organic phase and buffer at a given pH. A word on the solubility: it is the dissolved amount per volume that the medium holds. Read a low solubility as little dissolved substance. One may read the fraction unbound as the share of the substance not bound to proteins or other matrix. Low values mean extensive binding, high ones weak binding.

DNA gyrase subunit B, sequence (P0A0K8 whole entry): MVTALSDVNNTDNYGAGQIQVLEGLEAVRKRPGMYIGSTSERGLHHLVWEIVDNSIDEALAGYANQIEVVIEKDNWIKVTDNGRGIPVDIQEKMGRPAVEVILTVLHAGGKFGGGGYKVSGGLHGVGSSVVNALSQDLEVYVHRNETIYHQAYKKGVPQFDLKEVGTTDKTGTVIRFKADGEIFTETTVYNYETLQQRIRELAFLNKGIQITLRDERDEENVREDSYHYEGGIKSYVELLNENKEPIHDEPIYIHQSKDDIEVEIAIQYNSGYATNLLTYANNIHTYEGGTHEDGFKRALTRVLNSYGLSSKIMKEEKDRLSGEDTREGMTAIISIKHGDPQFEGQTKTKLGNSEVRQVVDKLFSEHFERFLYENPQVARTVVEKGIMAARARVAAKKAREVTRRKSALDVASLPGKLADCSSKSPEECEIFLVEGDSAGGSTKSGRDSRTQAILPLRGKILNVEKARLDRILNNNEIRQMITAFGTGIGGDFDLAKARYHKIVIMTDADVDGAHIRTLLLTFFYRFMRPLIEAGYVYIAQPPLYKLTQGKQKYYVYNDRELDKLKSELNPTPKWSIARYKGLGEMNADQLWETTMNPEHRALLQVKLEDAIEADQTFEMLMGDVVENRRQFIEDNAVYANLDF

As to `CO[C@H]1CN(c2nc(-c3ccn[nH]3)c(C(=O)O)s2)CC[C@H]1NC(=O)c1[nH]c(C)c(Cl)c1Cl`, the MIC with Haemophilus influenzae was 0.5 µg/mL (≈ 1 µM); in the series on Streptococcus pneumoniae (setting [8]), < 0.06 µg/mL; in the series with Streptococcus pyogenes it was < 0.06 µg/mL; in the series with Staphylococcus aureus [1] (setting [9]), 0.5 µg/mL (≈ 1 µM); with Staphylococcus aureus [2], 0.17 µg/mL (≈ 0.34 µM); in the series on Moraxella catarrhalis (setting [10]) it was < 0.06 µg/mL. Also, the values for the MIC with Escherichia coli [3] and in the series with Escherichia coli [4] were 64 µg/mL (≈ 128 µM) and 0.18 µg/mL (≈ 0.36 µM), respectively. Moreover, the IC50 at DNA gyrase subunit B was < 10 nM. Also, in series [5], the logD was 1.7. Besides, the solubility in series [6] came to 740 µM (≈ 370 µg/mL).
For `CO[C@H]1CN(c2ncc(C(=O)O)s2)CC[C@H]1NC(=O)c1[nH]c(C)c(Cl)c1Cl` (relative stereo), the MIC in the series with Haemophilus influenzae was 0.3 µg/mL (≈ 0.692 µM); in the series on Streptococcus pneumoniae it was 0.063 µg/mL (≈ 0.145 µM); in the series on Staphylococcus aureus [1] it was 1 µg/mL (≈ 2.31 µM); in the series with Staphylococcus aureus [2] it was 1 µg/mL (≈ 2.31 µM); with Moraxella catarrhalis, 0.076 µg/mL (≈ 0.175 µM); in the series on Escherichia coli [3], > 64 µg/mL. The MIC in the series on Escherichia coli [4] was 0.35 µg/mL (≈ 0.808 µM). The IC50 against DNA gyrase subunit B was < 10 nM.
Turning to `CO[C@H]1CO[C@@]2(CN(c3ncc(C(=O)O)s3)CC[C@H]2NC(=O)c2[nH]c(C)c(Cl)c2Cl)OC1` (relative stereo), the MIC with Haemophilus influenzae amounted to 2 µg/mL (≈ 3.96 µM); in the series with Streptococcus pneumoniae (setting [8]), 0.063 µg/mL (≈ 0.125 µM); against Streptococcus pyogenes, 0.063 µg/mL (≈ 0.125 µM); with Staphylococcus aureus [1] (setting [9]), 4 µg/mL (≈ 7.91 µM); in the series on Staphylococcus aureus [2], 8 µg/mL (≈ 15.8 µM); in the series on Moraxella catarrhalis (setting [10]) it was 1 µg/mL (≈ 1.98 µM). Also, the MIC in the series on Escherichia coli [3] was > 64 µg/mL; in the series on Escherichia coli [4] it was 1 µg/mL (≈ 1.98 µM). The IC50 against DNA gyrase subunit B is < 10 nM. For the same compound, in series [5], the logD came out at 0.15. In series [7], this compound displayed a fraction unbound of 0.053. In addition, the solubility in series [6] was > 1000 µM.
Regarding `Cc1[nH]c(C(=O)N[C@@H]2CCN(c3ncc(C(=O)O)s3)C[C@@H]2C)c(Cl)c1Cl` (racemic), the MIC was 2 µg/mL (≈ 4.79 µM) with Haemophilus influenzae; 0.5 µg/mL (≈ 1.2 µM) with Streptococcus pneumoniae (setting [8]); 4 µg/mL (≈ 9.59 µM) in the series with Staphylococcus aureus [1] (setting [9]); 4 µg/mL (≈ 9.59 µM) in the series on Staphylococcus aureus [2]; 0.5 µg/mL (≈ 1.2 µM) with Moraxella catarrhalis (setting [10]); > 8 µg/mL in the series with Escherichia coli [3]. In the series on Escherichia coli [4], the MIC is 0.5 µg/mL (≈ 1.2 µM). At DNA gyrase subunit B, this compound returned an IC50 of 14 nM. In addition, the logD in [5] came to 0.54. In series [7], this compound came in with a fraction unbound of 0.023.
Take `Cc1[nH]c(C(=O)N[C@@H]2CCN(c3ncc(C(=O)O)s3)C[C@@H]2Cl)c(Cl)c1Cl` (racemic): the MIC in the series on Haemophilus influenzae is 0.18 µg/mL (≈ 0.411 µM); in the series with Streptococcus pneumoniae (setting [8]), 0.044 µg/mL (≈ 0.101 µM); with Staphylococcus aureus [1] (setting [9]), 0.35 µg/mL (≈ 0.8 µM); in the series with Staphylococcus aureus [2], 2 µg/mL (≈ 4.57 µM); in the series on Moraxella catarrhalis (setting [10]), 0.11 µg/mL (≈ 0.251 µM); in the series on Escherichia coli [3] it was > 8 µg/mL. Also, in the series on Escherichia coli [4], the MIC was 0.35 µg/mL (≈ 0.8 µM). The IC50 against DNA gyrase subunit B was < 10 nM. Moreover, in series [5], the logD amounted to 0.75. The same compound yielded a fraction unbound in [7] of 0.008.
For the compound `Cc1[nH]c(C(=O)N[C@@H]2CCN(c3ncc(C(=O)O)s3)C[C@@H]2CO)c(Cl)c1Cl` (racemic), the MIC is 16 µg/mL (≈ 36.9 µM) in the series on Haemophilus influenzae; 8 µg/mL (≈ 18.5 µM) in the series on Streptococcus pneumoniae (setting [8]); > 64 µg/mL with Staphylococcus aureus [1] (setting [9]); 64 µg/mL (≈ 148 µM) in the series on Staphylococcus aureus [2]; 1 µg/mL (≈ 2.31 µM) in the series on Moraxella catarrhalis (setting [10]); > 64 µg/mL with Escherichia coli [3]. The MIC in the series with Escherichia coli [4] turned out to be 1 µg/mL (≈ 2.31 µM). Also, half-maximal inhibition against DNA gyrase subunit B (IC50) was put at 18 nM. The logD in series [5] is -0.42.
As to `Cc1[nH]c(C(=O)N[C@@H]2CCN(c3ncc(C(=O)O)s3)C[C@@H]2S(C)(=O)=O)c(Cl)c1Cl` (racemic), the MIC in the series on Haemophilus influenzae is > 8 µg/mL; in the series on Streptococcus pneumoniae (setting [8]) it was > 8 µg/mL; against Streptococcus pyogenes it was 8 µg/mL (≈ 16.6 µM); in the series with Staphylococcus aureus [1] (setting [9]), > 8 µg/mL; in the series on Moraxella catarrhalis (setting [10]), > 8 µg/mL; in the series with Escherichia coli [3] it was > 8 µg/mL. Besides, the MIC in the series on Escherichia coli [4] was > 8 µg/mL. Moreover, the IC50 against DNA gyrase subunit B was < 10 nM. The log distribution coefficient (logD) in series [5] was -1.1. Besides, the fraction unbound in series [7] turned out to be 0.13. Besides, the solubility in [6] was > 1000 µM.
With `CO[C@@H]1CN(c2ncc(C(=O)O)s2)CC[C@H]1NC(=O)c1[nH]c(C)c(Cl)c1Cl`, the MIC with Haemophilus influenzae is 16 µg/mL (≈ 36.9 µM); with Streptococcus pneumoniae (setting [8]), 8 µg/mL (≈ 18.5 µM); in the series on Staphylococcus aureus [1] (setting [9]), > 64 µg/mL; in the series on Staphylococcus aureus [2], > 64 µg/mL; with Moraxella catarrhalis (setting [10]), 2 µg/mL (≈ 4.62 µM); in the series with Escherichia coli [3] it was > 64 µg/mL. In addition, in the series on Escherichia coli [4], the MIC turned out to be 2 µg/mL (≈ 4.62 µM). On DNA gyrase subunit B, this compound gave an IC50 of 110 nM.
On to `C=CCO[C@H]1CN(c2ncc(C(=O)O)s2)CC[C@H]1NC(=O)c1[nH]c(C)c(Cl)c1Cl` (racemic), for which the MIC with Haemophilus influenzae was 0.5 µg/mL (≈ 1.09 µM); in the series with Streptococcus pneumoniae (setting [8]) it was < 0.063 µg/mL; against Streptococcus pyogenes it was < 0.063 µg/mL; in the series with Staphylococcus aureus [1] (setting [9]), 0.5 µg/mL (≈ 1.09 µM); in the series on Staphylococcus aureus [2], 1 µg/mL (≈ 2.18 µM); in the series on Moraxella catarrhalis (setting [10]), < 0.063 µg/mL. Besides, the MIC is > 8 µg/mL in the series on Escherichia coli [3] and 0.13 µg/mL (≈ 0.283 µM) in the series with Escherichia coli [4]. The IC50 at DNA gyrase subunit B is < 10 nM.
As for `Cc1[nH]c(C(=O)N[C@@H]2CCN(c3ncc(C(=O)O)s3)C[C@@H]2F)c(Cl)c1Cl`, the MIC came to 0.3 µg/mL (≈ 0.712 µM) with Haemophilus influenzae; 0.078 µg/mL (≈ 0.185 µM) in the series on Streptococcus pneumoniae (setting [8]); 0.092 µg/mL (≈ 0.218 µM) against Streptococcus pyogenes; 1.3 µg/mL (≈ 3.09 µM) in the series on Staphylococcus aureus [1] (setting [9]); 2.2 µg/mL (≈ 5.22 µM) in the series on Staphylococcus aureus [2]; 0.046 µg/mL (≈ 0.109 µM) in the series on Moraxella catarrhalis (setting [10]). Also, the figures for the MIC in the series on Escherichia coli [3] and in the series on Escherichia coli [4] were > 64 µg/mL and 0.081 µg/mL (≈ 0.192 µM), respectively. Also, the IC50 against DNA gyrase subunit B was < 10 nM.
